In ChEMBL document CHEMBL1126865, “Structure-activity relationship within a series of pyrazolidinone antibacterial agents. 2. Effect of side-chain modification on in vitro activity and pharmacokinetic parameters” (J Med Chem, 1993):
Converted amounts (≈) assume the structure as drawn.

What was measured:
[1] = Plasma half-life in human after intravenous administration; type: ADME, organism-based
[2] = system: Monkey; assay: (§1) Plasma half-life in monkey after intravenous administration; type: functional, organism-based; conditions: Cercopithecidae
Outline: (§2)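 Male rhesus monkeys (n = 3) dosed iv at 30 mg/kg in 0.9% saline; plasma sampled from cephalic vein over 3 h. Drug levels by agar well diffusion bioassay (E. coli ATCC4157 or Proteus providentia XC24) against standard curves in spiked plasma. Samples stored at -70 °C. Half-life = 0.693/β, β the terminal slope of plasma vs time curve.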

[3] = system: Rattus norvegicus; assay: (§3) Plasma half-life in rats after intravenous administration; type: functional, organism-based
Outline: (§4)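 Male Sprague-Dawley rats were given 20 mg/kg IV in 0.9% saline through an indwelling jugular cannula, which was also used for serial blood sampling. Plasma and cumulative urine (citrate pH 6.5, metabolism cages) were collected over 6 h and stored at -70 °C. Levels were measured by agar well diffusion bioassay against standard curves in plasma or citrate. Half-life = 0.693/β; recovery as % of dose.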

[4] = Maximum concentration in male rats after iv administration of 20 mg/kg; type: ADME, organism-based; set-up: dose 20 mg/kg, route intravenous; conditions: rat, in vivo; outline: as §4
[5] = as §3; type: ADME, organism-based; conditions: rat; outline: as §4
[6] = Urinary recovery expressed as percentage dose in male rats after iv administration of 20 mg/kg; type: ADME, organism-based; set-up: dose 20 mg/kg, route intravenous; conditions: rat, urine; outline: as §4
[7] = system: Klebsiella aerogenes; assay: In vitro antibacterial activity against Enterobacter aerogenes C32; type: functional
[8] = system: Escherichia coli; assay: In vitro antibacterial activity against Escherichia coli EC14; type: functional
[9] = system: Haemophilus influenzae; assay: In vitro antibacterial activity against Haemophilus influenza C.L; type: functional
[10] = system: Klebsiella pneumoniae; assay: In vitro antibacterial activity against Klebsiella X26; type: functional
[11] = system: Pseudomonas aeruginosa; assay: In vitro antibacterial activity against Pseudomonas PS72; type: functional
[12] = system: Staphylococcus epidermidis; assay: In vitro antibacterial activity against Staphylococcus epidermidis 222; type: functional
[13] = system: Staphylococcus aureus; assay: In vitro antibacterial activity against Staphylococcus aureus X1.1; type: functional
[14] = system: Streptococcus pneumoniae; assay: In vitro antibacterial activity against Streptococcus pneumoniae PARK; type: functional
[15] = Half-life period in male rats after iv administration of 20 mg/kg; type: ADME, organism-based; set-up: dose 20 mg/kg, route intravenous; conditions: rat, in vivo; outline: as §4
[16] = as §1; type: ADME, organism-based; conditions: simiiformes; outline: as §2

| SMILES | half-life [1] [min] | Cmax [4] [µg/mL] | half-life [5] [min] | dose excreted [6] [%] | MIC [7] [µg/mL] | MIC [8] [µg/mL] | MIC [9] [µg/mL] | MIC [10] [µg/mL] | MIC [11] [µg/mL] | MIC [12] [µg/mL] | MIC [13] [µg/mL] | MIC [14] [µg/mL] | half-life [15] [min] | half-life [16] [min] | T1/2 [2] [min] | T1/2 [3] [min] |
| --- | --- | --- | --- | --- | --- | --- | --- | --- | --- | --- | --- | --- | --- | --- | --- | --- |
| Cn1nnnc1SCC1=C(C(=O)O)N2C(=O)[C@@H](NC(=O)[C@H](O)c3ccccc3)[C@H]2SC1 [CEFAMANDOLE] | 48 |  |  |  |  |  |  |  |  |  |  |  |  |  | 34 | 15 |
| CCCS(=O)(=O)C1=C(C(=O)O)N2C(=O)[C@@H](NC(=O)/C(=N/OCCCl)c3csc(N)n3)CN2C1 |  | 74.3 | 15 | 44.2 | 0.5 (≈ 0.96 µM) | 0.125 (≈ 0.24 µM) | 0.125 (≈ 0.24 µM) | 0.03 (≈ 0.0576 µM) | > 128 | 16 (≈ 30.7 µM) | 8 (≈ 15.4 µM) | 0.06 (≈ 0.115 µM) | 14.7 |  |  |  |
| CO/N=C(\C(=O)N[C@@H]1C(=O)N2C(C(=O)O)=CCS[C@H]12)c1csc(N)n1 [CEFTIZOXIME] | 96 |  | 15 |  |  |  |  |  |  |  |  |  |  | 44 |  |  |
| N#CC1=C(C(=O)O)N2C(=O)[C@@H](NC(=O)/C(=N/OCc3ccccc3)c3csc(N)n3)CN2C1 |  |  |  |  | 8 (≈ 17.1 µM) | 8 (≈ 17.1 µM) | 0.25 (≈ 0.535 µM) | 0.125 (≈ 0.267 µM) | > 128 | 8 (≈ 17.1 µM) | 8 (≈ 17.1 µM) | 0.06 (≈ 0.128 µM) |  |  |  |  |
| CC(C)(O/N=C(\C(=O)N[C@@H]1C(=O)N2C(C(=O)[O-])=C(C[n+]3ccccc3)CS[C@H]12)c1csc(N)n1)C(=O)O [CEFTAZIDIME] | 108 |  | 23 |  |  |  |  |  |  |  |  |  |  | 49 |  |  |
| CCS(=O)(=O)C1=C(C(=O)O)N2C(=O)[C@@H](NC(=O)/C(=N/OCSC)c3csc(N)n3)CN2C1 |  |  |  |  | 0.5 (≈ 0.991 µM) | 0.25 (≈ 0.495 µM) | 0.5 (≈ 0.991 µM) | 0.06 (≈ 0.119 µM) | > 128 | 64 (≈ 127 µM) | 16 (≈ 31.7 µM) | 0.125 (≈ 0.248 µM) |  |  |  |  |
| CCN1CCN(C(=O)N[C@@H](C(=O)N[C@H]2CN3CC(C#N)=C(C(=O)O)N3C2=O)c2ccccc2)C(=O)C1=O |  |  |  |  | 2 (≈ 3.93 µM) | 1 (≈ 1.96 µM) | 0.5 (≈ 0.981 µM) | 0.5 (≈ 0.981 µM) | 128 (≈ 251 µM) | 32 (≈ 62.8 µM) | 16 (≈ 31.4 µM) | 4 (≈ 7.85 µM) |  |  |  |  |
| CS(=O)(=O)C1=C(C(=O)O)N2C(=O)[C@@H](NC(=O)/C(=N/OCC#N)c3csc(N)n3)CN2C1 |  |  |  |  | 0.5 (≈ 1.07 µM) | 0.25 (≈ 0.533 µM) | 2 (≈ 4.26 µM) | 0.25 (≈ 0.533 µM) | > 128 | 128 (≈ 273 µM) | 64 (≈ 136 µM) | 0.25 (≈ 0.533 µM) |  |  |  |  |
| CCCO/N=C(/C(=O)N[C@H]1CN2CC(S(=O)(=O)CCC)=C(C(=O)O)N2C1=O)c1csc(N)n1 |  |  |  |  | 1 (≈ 2 µM) | 0.5 (≈ 0.999 µM) | 0.5 (≈ 0.999 µM) | 0.06 (≈ 0.12 µM) | > 128 | 32 (≈ 63.9 µM) | 16 (≈ 32 µM) | 0.125 (≈ 0.25 µM) |  |  |  |  |
| N#CC1=C(C(=O)O)N2C(=O)[C@@H](NC(=O)Cc3csc(N)n3)CN2C1 |  |  |  |  | 32 (≈ 91.9 µM) | 16 (≈ 45.9 µM) | 32 (≈ 91.9 µM) | 16 (≈ 45.9 µM) | > 128 | 64 (≈ 184 µM) | 32 (≈ 91.9 µM) | 2 (≈ 5.74 µM) |  |  |  |  |
| CCS(=O)(=O)C1=C(C(=O)O)N2C(=O)[C@@H](NC(=O)/C(=N/OCCCl)c3csc(N)n3)CN2C1 |  |  |  |  | 0.5 (≈ 0.986 µM) | 0.25 (≈ 0.493 µM) | 1 (≈ 1.97 µM) | 0.125 (≈ 0.247 µM) | > 128 | 32 (≈ 63.1 µM) | 16 (≈ 31.6 µM) | 0.25 (≈ 0.493 µM) |  |  |  |  |
| CC(C)=CCO/N=C(/C(=O)N[C@H]1CN2CC(S(C)(=O)=O)=C(C(=O)O)N2C1=O)c1csc(N)n1 |  |  |  |  | 2 (≈ 4.01 µM) | 0.5 (≈ 1 µM) | 0.25 (≈ 0.501 µM) | 0.06 (≈ 0.12 µM) | > 128 | 8 (≈ 16 µM) | 4 (≈ 8.02 µM) | 0.06 (≈ 0.12 µM) |  |  |  |  |
| C=CCO/N=C(/C(=O)N[C@H]1CN2CC(S(=O)(=O)CCC)=C(C(=O)O)N2C1=O)c1csc(N)n1 |  |  |  |  | 0.5 (≈ 1 µM) | 0.5 (≈ 1 µM) | 0.25 (≈ 0.501 µM) | 0.06 (≈ 0.12 µM) | > 128 | 32 (≈ 64.2 µM) | 16 (≈ 32.1 µM) | 0.06 (≈ 0.12 µM) |  |  |  |  |
| Nc1nc(/C(=N\OCCCl)C(=O)N[C@H]2CN3CC(S(=O)(=O)c4ccccc4)=C(C(=O)O)N3C2=O)cs1 |  |  |  |  | 4 (≈ 7.21 µM) | 1 (≈ 1.8 µM) | 0.25 (≈ 0.45 µM) | 0.06 (≈ 0.108 µM) | > 128 | 32 (≈ 57.7 µM) | 16 (≈ 28.8 µM) | 0.06 (≈ 0.108 µM) |  |  |  |  |

More lines, in order of falling MIC [7], values ahead:

| half-life [1] [min] | Cmax [4] [µg/mL] | half-life [5] [min] | dose excreted [6] [%] | MIC [7] [µg/mL] | MIC [8] [µg/mL] | MIC [9] [µg/mL] | MIC [10] [µg/mL] | MIC [11] [µg/mL] | MIC [12] [µg/mL] | MIC [13] [µg/mL] | MIC [14] [µg/mL] | half-life [15] [min] | half-life [16] [min] | SMILES | T1/2 [2] [min] | T1/2 [3] [min] |
| --- | --- | --- | --- | --- | --- | --- | --- | --- | --- | --- | --- | --- | --- | --- | --- | --- |
|  |  |  |  | 0.25 (≈ 0.496 µM) | 0.125 (≈ 0.248 µM) | 0.125 (≈ 0.248 µM) | 0.03 (≈ 0.0595 µM) | > 128 | 32 (≈ 63.4 µM) | 16 (≈ 31.7 µM) | 0.125 (≈ 0.248 µM) |  |  | CCCS(=O)(=O)C1=C(C(=O)O)N2C(=O)[C@@H](NC(=O)/C(=N/OCCF)c3csc(N)n3)CN2C1 |  |  |
|  | 70.3 | 11 | 53.1 | 0.25 (≈ 0.516 µM) | 0.06 (≈ 0.124 µM) | 0.125 (≈ 0.258 µM) | 0.015 (≈ 0.031 µM) | 128 (≈ 264 µM) | 8 (≈ 16.5 µM) | 4 (≈ 8.26 µM) | 0.06 (≈ 0.124 µM) | 11.3 | 36 | C=CCCO/N=C(/C(=O)N[C@H]1CN2CC(S(C)(=O)=O)=C(C(=O)O)N2C1=O)c1csc(N)n1 |  |  |
|  |  |  |  | 0.25 (≈ 0.529 µM) | 0.125 (≈ 0.265 µM) | 0.125 (≈ 0.265 µM) | 0.015 (≈ 0.0317 µM) | 128 (≈ 271 µM) | 16 (≈ 33.9 µM) | 8 (≈ 16.9 µM) | 0.125 (≈ 0.265 µM) |  |  | CCCO/N=C(/C(=O)N[C@H]1CN2CC(S(C)(=O)=O)=C(C(=O)O)N2C1=O)c1csc(N)n1 |  |  |
|  |  |  |  | 0.25 (≈ 0.512 µM) | 0.06 (≈ 0.123 µM) | 1 (≈ 2.05 µM) | 0.125 (≈ 0.256 µM) | 128 (≈ 262 µM) | > 128 | > 128 | 2 (≈ 4.09 µM) |  |  | CS(=O)(=O)C1=C(C(=O)O)N2C(=O)[C@@H](NC(=O)/C(=N/OCC(=O)O)c3csc(N)n3)CN2C1 |  |  |
|  |  |  |  | 0.125 (≈ 0.254 µM) | 0.125 (≈ 0.254 µM) | 0.5 (≈ 1.01 µM) | 0.03 (≈ 0.0609 µM) | > 128 | 32 (≈ 64.9 µM) | 16 (≈ 32.5 µM) | 0.25 (≈ 0.507 µM) |  |  | CS(=O)(=O)C1=C(C(=O)O)N2C(=O)[C@@H](NC(=O)/C(=N/OCCCl)c3csc(N)n3)CN2C1 |  |  |
|  |  |  |  | 0.125 (≈ 0.255 µM) | 0.03 (≈ 0.0612 µM) | 0.125 (≈ 0.255 µM) | 0.03 (≈ 0.0612 µM) | 128 (≈ 261 µM) | 16 (≈ 32.6 µM) | 8 (≈ 16.3 µM) | 0.06 (≈ 0.122 µM) |  |  | CS(=O)(=O)C1=C(C(=O)O)N2C(=O)[C@@H](NC(=O)/C(=N/OCCCF)c3csc(N)n3)CN2C1 |  |  |
|  |  |  |  | 0.125 (≈ 0.27 µM) | 0.03 (≈ 0.0647 µM) | 0.06 (≈ 0.129 µM) | 0.25 (≈ 0.539 µM) | 64 (≈ 138 µM) | > 128 | > 128 | 16 (≈ 34.5 µM) |  |  | CC(C)(O/N=C(/C(=O)N[C@H]1CN2CC(C#N)=C(C(=O)O)N2C1=O)c1csc(N)n1)C(=O)O |  |  |
|  |  |  |  | 0.125 (≈ 0.295 µM) | 0.03 (≈ 0.0709 µM) | 0.25 (≈ 0.59 µM) | 0.03 (≈ 0.0709 µM) | 128 (≈ 302 µM) | 16 (≈ 37.8 µM) | 32 (≈ 75.6 µM) | 0.25 (≈ 0.59 µM) |  |  | N#CC1=C(C(=O)O)N2C(=O)[C@@H](NC(=O)/C(=N/OCCF)c3csc(N)n3)CN2C1 |  |  |
